In the library only some 1.6% were active in any assay of this set; here they are far more common.
ABHD4 inh: inhibitors of mouse ABHD4; Q8VD66; purified mABHD4, FP-Rh probe fluorescence polarization; inhibition, % at 8.92 µM; 370,000 tested, 0.54% active; AID 720543;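 active = inhibition exceeding the mean over every tested compound plus 3 SD, cut at about 30% in these data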;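 note: 0% = plate median of compound wells and 100% = S159A mutant with DMSO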
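Assay system: mABHD4 protein; medium: HEPES pH 7.0, NaCl, Pluronic buffer; dosing: 8.92 µM, single dose; schedule: 45 min + 60 min at 25 °C; signal: FP readout, ex 525 nm / em 598 nm; read-out: normalized percent inhibition of probe labeling; repeats: single replicate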
HTRA1 inhibitor: blocks human HTRA1 serine peptidase; AID 504803; recombinant HTRA1, FP-rhodamine activity-based probe, fluorescence polarization; 340,000 tested, 0.5% active; Q92743; inhibition, % at 5.96 µM; in the data active = inhibition above about 36%;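 note: 0% = enzyme with DMSO and 100% = wells lacking enzyme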
SIAE primary: blocks human sialic acid acetylesterase. Q9HAT2. SIAE FP-Rh probe binding, fluorescence polarization. inhibition, % at 9.66 µM. 370,000 tested, 0.69% active. AID 1053197;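 active = inhibition above a cutoff: mean of compounds within the control limits plus 3 SD of those, cut at about 17% in these data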;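 note: 0% = plate median of compound wells and 100% = probe without SIAE protein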
DAGLB inhibitor: diacylglycerol lipase beta (human) inhibition | Q8NCG7 | HEK293T DAGLB membrane lysate, EnzChek fluorogenic substrate | inhibition, % at 5.17 µM | 340,000 tested, 0.059% active | AID 504411; in the data active = inhibition above about 34%;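 note: 0% = enzyme with vehicle and 100% = wells lacking enzyme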
Target sequence (Q8NCG7 whole entry, looked up): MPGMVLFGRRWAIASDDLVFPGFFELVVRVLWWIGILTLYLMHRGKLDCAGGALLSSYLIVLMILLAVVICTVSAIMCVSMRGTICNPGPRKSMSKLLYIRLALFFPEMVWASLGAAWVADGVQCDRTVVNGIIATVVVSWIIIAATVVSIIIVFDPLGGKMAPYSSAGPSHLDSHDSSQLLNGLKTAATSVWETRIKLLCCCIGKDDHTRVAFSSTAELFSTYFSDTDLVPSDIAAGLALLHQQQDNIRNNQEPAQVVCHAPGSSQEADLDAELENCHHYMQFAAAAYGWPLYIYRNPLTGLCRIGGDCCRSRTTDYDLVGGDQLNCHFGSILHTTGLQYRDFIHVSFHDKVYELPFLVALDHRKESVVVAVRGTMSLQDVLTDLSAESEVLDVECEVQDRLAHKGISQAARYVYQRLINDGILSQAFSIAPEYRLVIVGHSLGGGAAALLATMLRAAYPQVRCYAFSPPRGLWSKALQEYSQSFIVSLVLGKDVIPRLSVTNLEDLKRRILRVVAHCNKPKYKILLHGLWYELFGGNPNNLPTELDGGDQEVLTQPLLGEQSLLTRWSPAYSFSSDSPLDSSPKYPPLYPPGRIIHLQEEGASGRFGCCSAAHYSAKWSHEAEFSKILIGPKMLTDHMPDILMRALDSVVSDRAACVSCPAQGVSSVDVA
TCR-CD3 inh: inhibitors of human TCR-CD3 interaction; TAMRA-labeled TCR probe fluorescence, biochemical; inhibition, % at 9.4 µM; 360,000 tested, 0.37% active; AID 651800; in the data active = inhibition above about 19%;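 note: recombinant mutant TCR 2C K166C tagged with TAMRA read by polarization; 0% = receptor in buffer alone and 100% = receptor with positive control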
SIAE confirm: confirmation of human SIAE inhibitors; shares compounds with SIAE primary; SIAE FP-Rh activity-based probe, fluorescence polarization; inhibition, % at 9.66 µM; 2,300 tested, 13% active;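 active = mean inhibition of the replicates above the hit cutoff set in the primary screen, cut at about 17% in these data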;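 note: 0% = SIAE with DMSO and probe and 100% = probe without SIAE; inhibitors lower polarization as more probe stays unbound to SIAE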
* hit, by the source's call; x = no result shown.

SMILES	ABHD4 inh	HTRA1 inhibitor	SIAE primary	DAGLB inhibitor	TCR-CD3 inh	SIAE confirm
CC1(c2nnnn2-c2ccc(F)cc2)CCCC(=O)N1CCc1c[nH]c2ccccc12 (stereo not drawn)	-1	x	1	x	x	x
CC(C)NC(=O)C1CCN(c2cncnc2)CC1	1	x	3	x	x	x
O=C(COC(=O)CSc1ccc(Cl)cc1)Nc1ccccc1	-3	-3	-7	-5	-4	x
C=CCOc1ccc(/C=C2/C(=O)ON=C2C)cc1OC	9	-3	8	-3	2	x
CCOC(=O)C1=C(C)N=c2s/c(=C\c3ccc(OCC(=O)O)cc3)c(=O)n2C1c1ccccc1OC (stereo not drawn)	-12	-18	-3	4	-1	x
Cc1ccc(-n2[nH]c(C)c(C=Nc3ccc4[nH]c(=O)[nH]c4c3)c2=O)cc1	1	14	23*	1	-4	3
COc1ccc(NC(=O)c2ccccc2[N+](=O)[O-])cc1	-8	-2	2	-3	12	x
CCCCc1c(-c2ccccc2OC)ncn1C1CCCC1	1	x	-1	x	3	x
Cc1ccc(/C=C2\Oc3cc(OC(=O)N4CCOCC4)ccc3C2=O)cc1	12	1	0	0	-5	x
O=Nc1c(O)[nH]c2ccc(Cl)cc12	3	14	28*	-8	-11	25*
O=C(Nc1ccc(N2CCOCC2)c(S(=O)(=O)Nc2ccccc2Cl)c1)c1ccccc1	-25	-63	-38	-2	-4	x
Cc1[nH]c(C)c2c(=O)n(Cc3ccccc3Cl)ncc12	7	x	8	x	-1	x
CCSc1nc2sc3c(c2c(=O)[nH]1)CCc1ccccc1-3	16	-14	3	0	6	x
O=C(NCc1ccccc1)[C@H]1CCCN1C(=O)[C@H]1CCCN1C(=O)c1ccc(F)c(F)c1	-1	x	18*	x	7	-1
CCN(CC)CCN1C(=O)C(=O)/C(=C(/O)c2c(C)[nH]c(C(=O)OC)c2C)C1c1ccccc1OC (stereo not drawn)	1	-2	-4	0	0	x
Nc1ncnc2c1ncn2[C@@H]1O[C@H](C(=O)N[C@@H](CO)Cc2ccccc2)[C@@H](O)[C@H]1O	6	x	25*	x	0	25*
Cc1ccsc1C=Nn1c(-c2n[nH]c3c2CCC3)n[nH]c1=S	1	x	11	x	x	x
CC(c1ccc(NC(=O)OC(C)(C)C)cc1)c1cn(C)c2ccccc12 (stereo not drawn)	-14	x	2	x	x	x
CCCNC(=O)c1ccc2c(=O)c(O)c(-c3ccc(C)cc3)[nH]c2c1	12	7	0	5	1	x
O=C(NCCO)c1cccc(Nc2nc(-c3ccccc3)c3cc(Cl)ccc3n2)c1	-15	-59	21*	2	2	-29
O=C(N/N=C/c1cn(-c2ccccc2)nc1-c1ccccc1)c1ccco1	-14	-44	21*	-1	-2	3
CC(C)(C)NCCC(O)c1cc(C(F)(F)F)nc2c(C(F)(F)F)cccc12 (stereo not drawn)	11	6	78*	0	-6	-5
Cc1ccccc1Cn1c(=N)n(CC(=O)c2ccco2)c2ccccc21	6	-5	22*	2	3	3
COc1ccc(/C=C2/C(=O)ON=C2C)cc1Cl	4	4	22*	1	-2	4
O=C(NCc1ccco1)OC1CCC12CCC(c1ccccc1)CC2 (stereo not drawn)	-22	x	2	x	x	x
SMILES	ABHD4 inh	HTRA1 inhibitor	SIAE primary	DAGLB inhibitor	TCR-CD3 inh	SIAE confirm
COc1ccc(N2CCN(C(=O)CN3CCN(c4nc(-c5ccc(F)cc5)cs4)CC3)CC2)cc1	-1	5	28*	0	5	6
Cc1occc1C(=O)NNC(=O)Nc1ccc(F)cc1F	0	-1	-2	-1	2	x
CCC(CO)Oc1cc(NCc2ccc(Cl)cc2Cl)c2ncn(C(C)C)c2c1 (stereo not drawn)	28	9	19*	2	-1	8
CCn1c(-c2ccccc2)csc1=Nc1ccc(O)cc1	-1	11	25*	-25	-8	4
COC(=O)C1CCN(C(=O)COC(=O)c2ccc(OC)c(S(=O)(=O)N3CCCc4ccccc43)c2)CC1	5	-5	21*	3	0	-3
NCCCC(C(=O)O)N(C(=O)OCc1ccccc1)C(=O)OCc1ccccc1 (stereo not drawn)	5	x	-2	x	4	x
Cc1ccn2cc(-c3ccc(Br)cc3)nc2c1	3	-7	17*	0	7	-1
COc1ccc(-c2cc(-c3nnc(SCC(=O)Nc4ccc(OCc5ccccc5)cc4)n3N)[nH]n2)cc1	-2	x	2	x	x	x
COc1ccc(NC(=S)Nc2nc(CC(=O)Nc3ccccc3OC)cs2)cc1	-6	-19	21*	1	4	7
CCCCCC(=O)Nc1ccc(-c2csc(N)n2)cc1	3	0	18*	-2	-6	-2
O=C1S/C(=C\C=C\c2ccco2)C(=O)N1c1ccccc1	14	9	21*	-14	-2	3
CC(=O)NC12CC3CC(C1)CC(C(=O)N1CCN(S(=O)(=O)c4ccccc4C#N)CC1)(C3)C2	5	4	28*	2	-2	-2
Nc1ncnc2c1ncn2[C@@H]1O[C@H](C(=O)N[C@@H](CCc2ccccc2)C(=O)N2CCN(C(=O)N3CCCCC3)CC2)[C@@H](O)[C@H]1O	3	x	2	x	2	x
COC(=O)C1=C(C)N(Cc2cccc(C(F)(F)F)c2)C(=NCc2cc(OC)c(OC)c(OC)c2)NC1c1ccccc1C(F)(F)F (stereo not drawn)	-1	x	2	x	-4	x
NNC(=O)c1ccc(Cn2cc(Br)cn2)o1	-8	-15	0	0	0	x
CNC(=O)CSc1nc2nn(-c3ccccc3)c(=O)c-2c2n1CCCCC2	x	6	x	-2	x	x
Cc1ccc(NC2=C/C(=N/S(=O)(=O)c3cccs3)c3ccccc3C2=O)cc1C	7	3	7	3	10	x
COc1ccccc1NC(=O)c1cc2c(CO)cnc(C)c2oc1=Nc1cc(OC)c(OC)c(OC)c1	4	0	18*	0	-1	5
COc1cc(NC(=O)C2CCCN(S(=O)(=O)c3cccc4cccnc34)C2)cc(OC)c1 (stereo not drawn)	-5	x	-6	x	x	x
CCOc1ccc2c(c1)C(=O)c1cc(OCC(=O)O)ccc1-2	2	1	-9	5	2	x
CCCn1ncc([C@@H]2C[C@H]3CN(Cc4cccc(Cl)c4)C(=O)[C@]34CCCN24)c1C	-1	5	18*	0	14	-4
COc1cc2c3c(c1)C(C)=CC(C)(C)N3C(=O)C2=O	7	9	8	5	3	x

Assay outcomes from PubChem BioAssay.
